Test results from ChEMBL document CHEMBL1148398, “Design, synthesis, and biological evaluation of thio-containing compounds with serum HDL-cholesterol-elevating properties” (2004).

Tests used:
Rattus norvegicus [1] = assay: Effect of compound on triglyceride levels in 6th group of normal chow-fed male rats after a dose of 50 mg/kg/day; assay type: functional, organism-based
How it was run: (§1)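 Male Sprague–Dawley CD rats (60–80 g) on Purina 5001 chow with a reverse 12 h light/dark cycle. Dosed once daily by oral gavage for 4 days, suspended in 1.3% Tween 80 / 0.25% CMC. Fasted overnight and bled 24 h after the last dose. Serum TC and glycerol-blanked TG measured enzymatically; VLDL-C by FPLC fractionation with cholesterol assay. n=6, mean ± SEM.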

Cricetinae gen. sp. [2] = assay: Effect of compound on alanine aminotransferase (ALT) levels in 1st group of cholesterol-fed male hamsters at 3 mg/kg/day after 14 days of treatment; conditions: Mesocricetus auratus
Cricetinae gen. sp. [3] = assay: Effect of compound on lactic dehydrogenase (LDH) levels in 3rd group of cholesterol-fed male hamsters at 30 mg/kg/day after 14 days of treatment; conditions: Mesocricetus auratus
Cricetinae gen. sp. [4] = assay: Effect of compound on alkaline phosphatase (ALKP) levels in 4th group of cholesterol-fed male hamsters at 100 mg/kg/day after 14 days of treatment; conditions: Mesocricetus auratus
[5] = Effect on serum lipids in 4th group of cholesterol-fed male hamsters at 100 mg/kg/day after 14 days of treatment was evaluated as ratio of total cholesterol levels to high-density lipoprotein cholesterol levels; assay type: functional
How it was run: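 Male Syrian Golden hamsters on chow plus 0.25% cholesterol, 2 weeks before and during dosing. Oral gavage for 14 days in 2% Tween 80/saline. Fasted 4 h before sacrifice. Serum total cholesterol measured enzymatically; HDL-C from cholesterol in FPLC lipoprotein fractions; TC/HDL-C ratio calculated. Six per group, mean ± SEM.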

Rattus norvegicus [6] = assay: Effect of compound on low-density lipoprotein cholesterol levels in 2nd group of normal chow-fed male rats after a dose of 2 mg/kg/day; assay type: functional, organism-based
How it was run: (§2)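 Male Sprague–Dawley CD rats, 60–80 g, on standard chow with reverse 12 h light/dark cycle. One oral gavage dose daily for 4 days, suspended in 1.3% Tween 80 and 0.25% CMC. Fasted overnight; sacrificed 24 h after the last dose. Serum TC on clinical analyzer, lipoproteins by FPLC with cholesterol per fraction, T4 on analyzer. Mean ± SEM, six rats per group.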

Rattus norvegicus [7] = assay: Effect of compound on alkaline phosphatase (ALKP) levels in 3rd group of normal chow-fed male rats after a dose of 5 mg/kg/day; assay type: functional, organism-based
How it was run: (§3)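 Male Sprague–Dawley CD rats (60–80 g) on standard chow under a reversed 12 h light/dark cycle. Compound was suspended in 1.3% Tween 80/0.25% CMC and given as a single daily oral gavage dose for 4 days. Rats were fasted overnight and killed 24 h after the last dose. Serum ALT, AST, ALKP and LDH were read on a clinical analyzer. Weight gain was start versus end weight. Mean ± SEM, n = 6.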

Mesocricetus auratus [8] = assay: Effect of compound on alanine aminotransferase (ALT) levels in 3rd group of cholesterol-fed male hamsters at 30 mg/kg/day after 14 days of treatment
Rattus norvegicus [9] = assay: Effect of compound on alanine aminotransferase (ALT) levels in 4th group of normal chow-fed male rats after a dose of 10 mg/kg/day
Rattus norvegicus [10] = assay: Effect of compound on alkaline phosphatase (ALKP) levels in 2nd group of normal chow-fed male rats after a dose of 2 mg/kg/day; assay type: functional, organism-based; how it was run: as §3
Rattus norvegicus [11] = assay: Effect of compound on low-density lipoprotein cholesterol levels in 6th group of normal chow-fed male rats after a dose of 50 mg/kg/day; assay type: functional, organism-based; how it was run: as §2
Rattus norvegicus [12] = assay: Percent change in high-density lipoprotein cholesterol in hypercholesterolemic rats dosed at 100 mg/kg/day for 8 days; assay type: functional
Rattus norvegicus [13] = assay: Effect of compound on liver weight in 4th group of normal chow-fed male rats after a dose of 10 mg/kg/day; assay type: functional
How it was run: (§4)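 Male Sprague–Dawley CD rats, 60–80 g, on chow with a reverse 12 h light/dark cycle. Given one oral gavage dose daily for 4 days, suspended in 1.3% Tween 80/0.25% CMC. Fasted overnight and sacrificed 24 h after the last dose for blood and liver. Serum liver enzymes read on a clinical analyzer. Six per group, mean ± SEM.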

Rattus norvegicus [14] = assay: Effect of compound on total plasma cholesterol levels in 5th group of normal chow-fed male rats after a dose of 20 mg/kg/day; assay type: functional, organism-based; how it was run: as §1
Rattus norvegicus [15] = assay: Effect of compound on aspartate aminotransferase (AST) levels in 4th group of normal chow-fed male rats after a dose of 10 mg/kg/day; assay type: functional, organism-based; how it was run: as §3
Rattus norvegicus [16] = assay: Effect of compound on serum apolipoprotein A1 concentration in chow-fed male rats at a dose of 0 mg/kg/day; assay type: functional, organism-based
How it was run: (§5)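 Separate dose-response study in male Sprague–Dawley CD rats, 60–80 g, on chow. Oral gavage once daily for 4 days in 1.3% Tween 80 / 0.25% CMC; fasted overnight, bled 24 h after last dose. Apo-A1 by ELISA with rabbit anti-rat primary, alkaline phosphatase-conjugated anti-rabbit IgG and p-nitrophenyl phosphate substrate. HDL-C by FPLC fractionation. Mean ± SEM, six per group.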

Cricetinae gen. sp. [17] = assay: Effect of compound on very low-density lipoprotein cholesterol levels in 2nd group of cholesterol-fed male hamsters at 10 mg/kg/day after 14 days of treatment; conditions: Mesocricetus auratus
Cricetinae gen. sp. [18] = assay: Effect of compound on thyroxine levels in 2nd group of cholesterol-fed male hamsters at 10 mg/kg/day after 14 days of treatment; conditions: Mesocricetus auratus
Rattus norvegicus [19] = assay: Effect of compound on gain in body weight in 1st group of normal chow-fed male rats after a dose of 1 mg/kg/day; assay type: functional; how it was run: as §3
Rattus norvegicus [20] = assay: Effect of compound on triglycerides level in 2nd group of normal chow-fed male rats after a dose of 2 mg/kg/day; assay type: functional, organism-based; how it was run: as §1
Rattus norvegicus [21] = assay: Percent change in triglycerides in hypercholesterolemic rats at a dose of 100 mg/kg/day for 8 days; assay type: functional
Rattus norvegicus [22] = assay: Effect of compound on serum high-density lipoprotein cholesterol concentration in chow-fed male rats at a dose of 0 mg/kg/day; assay type: functional, organism-based; how it was run: as §5
Rattus norvegicus [23] = assay: Effect of compound on liver weight in 7th group of normal chow-fed male rats after a dose of 100 mg/kg/day; assay type: functional; how it was run: as §4
[24] = Effect on serum lipids in 4th group of normal chow-fed male rats after a dose of 10 mg/kg/day was evaluated as ratio of total plasma cholesterol levels to high-density lipoprotein cholesterol levels; assay type: functional
How it was run: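 Male Sprague–Dawley CD rats, 60–80 g, chow-fed, dosed by oral gavage daily for 4 days in 1.3% Tween 80/0.25% CMC. Fasted overnight, bled 24 h after the last dose. Serum total cholesterol by enzymatic reagent; HDL-C from cholesterol in FPLC fractions; TPC/HDL-C ratio calculated. Six per group, mean ± SEM.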

Mesocricetus auratus [25] = assay: Effect of compound on liver weight in 3rd group of cholesterol-fed male hamsters at 30 mg/kg/day after 14 days of treatment
Cricetinae gen. sp. [26] = assay: Effect of compound on triglycerides level in 4th group of cholesterol-fed male hamsters at 100 mg/kg/day after 14 days of treatment; conditions: Mesocricetus auratus

SMILES: CCN1CC(=O)N(c2cc(Cl)ccc2C)C1=S
- Serum level (Rattus norvegicus [1]): 14 mg/dL
- Level (Cricetinae gen. sp. [2]): 182 U l-1
- Level (Cricetinae gen. sp. [3]): 823 U l-1
- Level (Cricetinae gen. sp. [4]): 136 U l-1
- Ratio [5]: 1.95
- Serum level (Rattus norvegicus [6]): 5.7 mg/dL
- Level (Rattus norvegicus [7]): 344 U l-1
- Level (Mesocricetus auratus [8]): 112 U l-1
- Level (Rattus norvegicus [9]): 58 U l-1
- Level (Rattus norvegicus [10]): 373 U l-1
- Serum level (Rattus norvegicus [11]): 7.1 mg/dL
- Change (Rattus norvegicus [12]): 132%
- Liver weight (Rattus norvegicus [13]): 8.3 g
- Serum level (Rattus norvegicus [14]): 84 mg/dL
- Level (Rattus norvegicus [15]): 182 U l-1
- Serum level (Rattus norvegicus [16]): 63.2 mg/dL
- Serum level (Cricetinae gen. sp. [17]): 102 mg/dL
- Serum level (Cricetinae gen. sp. [18]): 5.73 µg/dL
- Body weight (Rattus norvegicus [19]): 26.3 g
- Serum level (Rattus norvegicus [20]): 15 mg/dL
- Change (Rattus norvegicus [21]): -19%
- Serum level (Rattus norvegicus [22]): 51.9 mg/dL
- Liver weight (Rattus norvegicus [23]): 7.8 g
- Ratio [24]: 1.39
- Liver weight (Mesocricetus auratus [25]): 8.5 g
- Serum level (Cricetinae gen. sp. [26]): 342 mg/dL
